Compound activity: PubChem BioAssay, Sanford-Burnham Center for Chemical Genomics
The list is not random: actives were taken first. Their share in the collection is about 3%.
UBC13 inh: human UBC13 polyubiquitination inhibition | P61088 | UBC13 polyubiquitin chain formation, TR-FRET | inhibition, % at 20 µM | 330,000 compounds, 0.47% hits; in the data active means inhibition above about 45%, passing the limit was not always enough
Target sequence (P61088 whole entry, looked up): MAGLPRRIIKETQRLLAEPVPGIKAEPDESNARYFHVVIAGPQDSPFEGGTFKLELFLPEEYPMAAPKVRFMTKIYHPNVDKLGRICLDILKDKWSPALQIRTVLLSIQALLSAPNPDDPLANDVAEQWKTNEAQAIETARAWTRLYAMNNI
SENP7 inh: inhibitors of human SENP7 protease | 330,000 compounds, 1.5% hits | AID 434973 | recombinant SENP7, Z-RLRGG-aminoluciferin luminescence, 40 min | inhibition, % at 5 µM | Q9BQF6;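 active means inhibition above about 50% at the single test dose, limit read from the data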;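 further: plate controls were DMSO with enzyme for no effect and no enzyme buffer wells for full effect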
SENP8 block-1: SENP8 protease inhibition; Q96LD8; purified SENP8, Z-RLRGG-aminoluciferin cleavage, luminescence; inhibition, % at 10 µM; 330,000 compounds, 1.2% hits; AID 2540; in the data active means inhibition above about 50%
SENP8 block-2: SENP8 (human) protease inhibition; Q96LD8; inhibition, % at 20 µM; recombinant SENP8, Nedd8 substrate fluorescence; 360,000 compounds, 0.64% hits; in the data active means inhibition mostly above about 40%, no sharp cut-off; inactive means mostly below about 27%
SENP6 block: blocks the human protease SENP6. Recombinant SENP6 catalytic domain, aminoluciferin luminescence. 330,000 compounds, 1.8% hits. Q9GZR1. AID 2599. inhibition, % at 10 µM;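 active means inhibition above about 50% at the single tested dose, limit read from the data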;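 further: plate controls were DMSO wells with enzyme for no effect and DMSO wells lacking enzyme for full effect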
Apaf1 inhib: human Apaf-1 inhibition | reconstituted apoptosome caspase-3 activity, DEVD-Rh110 fluorescence | AID 489030 | inhibition, % at 20 µM | 330,000 compounds, 0.71% hits; active means inhibition of at least 40% at 20 µM;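 further: plate controls were DMSO wells for no effect and DEVD-CHO caspase inhibitor wells for full effect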
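Assay system – apoptosome proteins · Medium – Hepes buffer, pH 7.5 · Also added – cytochrome c with DEVD-Rh110 · Timing – 30 min compound preincubation, 50 min activation, room temperature · Detection – Rh110 fluorescence, excitation 480 nm, emission 540 nm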
Casp3 counter: counter-screen for UBC13 inhibitors: human caspase-3 inhibition; inhibition, % at 20 µM; 1,400 compounds, 4% hits; shares compounds with UBC13 inh; Recombinant caspase-3, Caspase-Glo 3/7 luminescence, 60 min;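 active means mean inhibition across replicates above about 26%, limit read from the data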;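 further: plate controls were DMSO with caspase-3 for no effect and DMSO wells lacking enzyme for full effect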
Target sequence (P42574 whole entry, looked up): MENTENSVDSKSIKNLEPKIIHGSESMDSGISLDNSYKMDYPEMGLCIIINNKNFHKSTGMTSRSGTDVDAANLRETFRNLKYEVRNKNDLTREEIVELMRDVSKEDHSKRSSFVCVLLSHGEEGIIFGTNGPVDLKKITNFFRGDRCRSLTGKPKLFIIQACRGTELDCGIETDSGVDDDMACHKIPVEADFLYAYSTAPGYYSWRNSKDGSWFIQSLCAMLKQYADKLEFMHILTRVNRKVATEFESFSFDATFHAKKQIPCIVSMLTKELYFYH
UBC13 conf: confirmation of human UBC13 polyubiquitin inhibitors | inhibition, % at 10 µM | UBC13 polyubiquitination, TR-FRET, biochemical | shares compounds with UBC13 inh | 1,400 compounds, 68% hits; in the data active means inhibition above about 45%
* hit, by the source's call; i = inactive; u = inconclusive; x = no result shown.

SMILES | UBC13 inh | SENP7 inh | SENP8 block-1 | SENP8 block-2 | SENP6 block | Apaf1 inhib | Casp3 counter | UBC13 conf
Cn1c2ccc(Cl)cc2c2nc3ccccc3nc21 | 49* | -7 | 11 | -317 | 17 | 23 | 0 | 7
CCOC(=O)N(C)c1c(CC)nc2c(OCc3ccc(Cl)cc3)cccn12 | x | x | x | -5 | x | x | x | x
CCC(C)[C@H](NC(=O)OC(C)(C)C)C(=O)N/N=C/c1ccc2nccnc2c1 (some centres undefined) | -6 | 5 | 1 | -68 | 1 | -25 | x | x
Cc1cccc(NC(=O)C(=O)NNC(=O)c2ccc(C(C)(C)C)cc2)c1 | -11 | -4 | 10 | 4 | -7 | 15 | x | x
O=C(CCN1C(=O)/C(=C/c2ccccc2Cl)SC1=S)N1CCCC1 | -27 | -16 | -6 | 24 | 9 | 24 | x | x
CCOC(=O)c1c(CN2CCCCC2)oc2ccc(O)cc12 | 53* | 1 | 0 | 14 | -11 | -5 | 0 | 54*
Oc1ccc(CN2CCN(Cc3ccccc3)CC2)c2cccnc12 | 66* | 1 | -4 | 23 | 2 | 8 | 0 | 103*
O=C(N/N=C/c1c(Cl)cccc1Cl)c1ccc(F)cc1 | -14 | -9 | -9 | 3 | -16 | 1 | x | x
O=C(NC1CCCCC1)C1c2ccccc2OCC(=O)N1Cc1ccco1 (centres undefined) | x | x | x | 7 | x | x | x | x
Cc1ccc(C(C[N+](=O)[O-])c2c(N)n(C)c(=O)n(C)c2=O)cc1 (centres undefined) | -9 | -1 | -1 | 15 | 5 | -8 | x | x
O=C(CSc1nnc(-c2ccncc2)n1Cc1ccco1)Nc1ccccc1Cl | -2 | 3 | -5 | 18 | 11 | 10 | x | x
O=C(NCCCN1CCN(c2ccc(F)cc2)CC1)C1CCCN(c2ncnc3c2nc2n3CCCCC2)C1 (centres undefined) | 83* | -1 | -5 | 17 | -35 | 9 | 1 | 107*
CCCCN1C[C@H](c2ccccc2)[C@@H](CC(=O)NC)C1=O | x | x | x | 9 | x | x | x | x
CCCC(=O)C1=C(O)C(C(=O)OC)C(C)(C)CC1=Nc1ccc(N)cc1 (centres undefined) | -2 | 1 | -3 | 20 | -2 | -2 | x | x
C=CC[C@@H](Cc1ccc(F)cc1)C(=O)OC[C@H]1CCCN1C(=O)[C@H](CC=C)CC(=O)N[C@H](CO)Cc1ccccc1 | -1 | -9 | -20 | 23 | -17 | 31 | x | x
Clc1ccc2c(c1)CNc1c(ncnc1N1CCOCC1)O2 | 50* | -3 | 1 | 6 | -12 | -9 | -2 | 41
CC(C)n1ncc2c(C(=O)Nc3ccc(S(N)(=O)=O)cc3)cc(C3CC3)nc21 | 75* | -9 | -12 | -46 | -5 | 75* | 0 | 49*
C#CCOCCOCCOCCNc1nc(N2CCN(C(=O)[C@H](CCCCN)n3cc([C@@H](N)CC(C)C)nn3)CC2)nc(N2CCN(C(=O)[C@H](CCCCN)n3cc([C@@H](N)CC(C)C)nn3)CC2)n1 | 77* | -8 | 0 | 17 | 16 | -7 | -3 | 84*
Cc1ccc(S(=O)(=O)N2CC3(O)CN(C(=O)OC(C)C)N(C(=O)OC(C)C)CC3(OC(=O)NC3CCCC3)C2)cc1 (centres undefined) | x | x | x | -3 | x | x | x | x
CN(C)CCCNC(=O)c1ccc(-c2cc(O)c3ncccc3c2)cc1 | 112* | -7 | -6 | 10 | -17 | -5 | 2 | 118*
Cc1ccc(C(=O)CSc2ncnc3ccccc23)o1 | 10 | 37 | -25 | -7 | 33 | -8 | x | x
NC(=O)c1nsc(C(=O)N(c2ccccc2F)C(C(=O)NCc2ccc(F)cc2)c2ccc(O)cc2)c1N (centres undefined) | 47* | 2 | 1 | -286 | 14 | 15 | 2 | 49*
Cc1ccccc1CN1CCC(CNC(=O)C2CCCN(c3ncnc4c3nc3n4CCCCC3)C2)CC1 (centres undefined) | 72* | 9 | 1 | 15 | -2 | 9 | 1 | 90*
O=C(/C=C/[C@H]1O[C@@H](n2ccc(=O)[nH]c2=O)[C@H](O)[C@@H]1O)NCCN1CCCCC1 | x | x | x | 15 | x | x | x | x
O=C1NC[C@H](Cc2ccccc2)N(C[C@@H]2CCCN2C[C@H](Cc2ccccc2)N2C[C@H](Cc3ccc(O)cc3)N(CCc3ccccc3)C(=O)C2=O)C1=O | x | x | x | 18 | x | x | x | x
CC[C@H](C)[C@@H](NC(=O)O[C@@H]1C(=O)c2cc(OC)ccc2O[C@H]1c1ccc(OC)c(Br)c1)C(=O)OC | 46* | -4 | -2 | i | -6 | 20 | 2 | u
